Data published in ChEMBL document CHEMBL2034844, “Novel multi-functional nitrones for treatment of ischemic stroke” (2012).
The source made the active and inactive calls. No cut-off for these calls is given here.

Legend:
[1] = Antioxidant activity assessed as superoxide anion-scavenging activity at 125 to 1000 uM by spectrophotometry; format: functional
Method in brief: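 Glass-cuvette mix of Tris–HCl buffer (pH 8.2), pyrogallic acid solution (0.16 mmol/L) and test sample at final 125, 250, 500 and 1000 µM; pyrogallol-autoxidation superoxide assay.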

[2] = test system: Radical scavenging activity; test: Antioxidant activity assessed as DPPH radical-scavenging activity at 0.5 to 4 mM by spectrophotometry; format: functional
Method in brief: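 50 µL methanolic compound solution mixed with 150 µL methanolic DPPH; absorbance at 515 nm followed continuously until stable (50 min); clearance (%) calculated from the control absorbance and the reaction absorbance at 50 min.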

[3] = Antioxidant activity assessed as peroxynitrite radical-scavenging activity at 1 to 1000 uM by SIN-1 based chemiluminescence assay; format: functional
Method in brief: (§1)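 Peroxynitrite generated from SIN-1 dissolved in 0.1 M PBS. The mix held PBS, luminol, compound or PBS control, and SIN-1 added last to start the reaction; read-out was chemiluminescence.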

Neuron [4] = test: Neuroprotective activity against t-BHP-induced rat cerebellar granule neuronal damage at 100 uM preincubated for 30 mins prior t-BHP challenge measured after 4 hrs by MTT assay (reference value: 49.4%); format: functional, cell-based
Platelet = test: Inhibition of platelet aggregation in New Zealand rabbit platelet rich plasma assessed as maximum platelet aggregation at 2 mM after 8 mins by platelet aggregometry (reference value: 57.3 +/- 8.3%); format: functional, Oryctolagus cuniculus; parameters: scale not given: the % may be the effect or the level left
Neuron [5] = test: Neuroprotective activity against t-BHP-induced rat cerebellar granule neuronal damage at 1000 uM preincubated for 30 mins prior t-BHP challenge measured after 4 hrs by MTT assay (reference value: 49.4%); format: functional
[6] = Antioxidant activity assessed as hydroxyl radical-scavenging activity at 1000 uM by monitoring p-NDA bleaching using spectrophotometry; format: functional
Method in brief: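 Fenton-generated hydroxyl radical from FeSO4 (final 4.0 mM) and freshly prepared H2O2 (7.3 mM). p-NDA was prepared at 1.6 mM in 50 mM NaCl. Compounds were dissolved in double-distilled water at final 125–1000 µM. p-NDA bleaching was followed as absorbance loss at 440 nm over 100 s; clearance (%) was calculated from absorbance at 0 and 100 s.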

Rattus norvegicus = test: Neuroprotective activity in Sprague-Dawley rat tMCAO model assessed as reduction in total brain infarct volume at 110 mg/kg, ip after 24 hrs by TTC staining relative to control; format: functional; parameters: scale not given: the % may be the effect or the level left; conditions: route intraperitoneal
Method in brief: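 Adult male Sprague–Dawley rats (260–310 g), chloral hydrate anaesthesia; nylon suture occluding right MCA for 2 h, then reperfusion. Only rats with neurological score 2 or 3 used; body temperature held at 37 °C. Dosed ip 2 h after MCAO; saline vehicle controls. Killed after 22 h reperfusion; six 2-mm coronal slices stained with 0.5% TTC, 37 °C, 30 min; infarct volume by image analysis; n = 13/group.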

[7] = Antioxidant activity assessed as peroxynitrite radical-scavenging activity at 1 uM by SIN-1 based chemiluminescence assay; format: functional; method in brief: as §1
[8] = Antioxidant activity assessed as peroxynitrite radical-scavenging activity at 1000 uM by SIN-1 based chemiluminescence assay; format: functional; method in brief: as §1

Structure (SMILES) | Activity [1] | Activity [2] | Activity [3] | Activity (Neuron [4]) | Activity (Platelet) [%] | Activity (Neuron [5]) | Activity (Neuron [5]; record 2) [%] | Activity [6] [%] | Activity (Rattus norvegicus) [%] | Activity [7] [%] | Activity [8] [%]
CC(C)(C)/[N+]([O-])=C\c1ccccc1 | inactive | Active | Active |  |  |  |  |  |  |  | 
CCCc1nccnc1/C=[N+](\[O-])C(C)(C)C | Active | Active | Active | Active | 48 | Active | 66 |  |  |  | 
CCc1nccnc1/C=[N+](\[O-])C(C)(C)C | Active |  | Active | Active | 33.8 | Active | 64.6 |  |  |  | 
CC(C)(C)/[N+]([O-])=C/c1cnc2ccccc2n1 |  | Active | inactive | inactive |  | 53.9% |  |  |  |  | 
CC(C)(C)/[N+]([O-])=C/c1cccc2nccnc12 |  | Active | inactive | inactive |  | 54.8% |  |  |  |  | 
Cc1nc(C)c(C)nc1C [LIGUSTRAZINE] | inactive | Active | inactive |  | 42.9 | 58.4% |  |  |  |  | 
CC(=O)Oc1ccccc1C(=O)O [ASPIRIN] |  |  |  |  | 26.6 |  |  |  |  |  | 
Cc1nc(C)c(CN(Cc2nc(C)c(C)nc2C)C(C)(C)C)nc1C | inactive | Active | inactive | Active | 44.3 | 75.5% |  | 100 |  |  | 
Cc1nc(/C=[N+](\[O-])C(C)(C)C)c(C)nc1/C=[N+](\[O-])C(C)(C)C | Active | Active |  | Active | 37.7 | 80.6% |  |  | 65 | 31.9 | 99.4
